Experimental data from different studies.
Protocols differ between the studies behind these lines.
Effect on: cell growth or viability

Compound | cell line | test | setting | IC50 [µM]
CCCOc1ccc2[nH]cc(C(=O)C(C#N)=Cc3cn(C)c4ccccc34)c2c1 | MIA PaCa-2 | MTT | 48 h | 28.9
C=C1C[C@@]23CC[C@H]4[C@@](C)(CCC[C@@]4(C)C(=O)O)[C@@H]2CC[C@@H]1C3 | T47D | MTT | 75 h | 150
Cc1c(-c2ccc(N3CCc4cccc(C(=O)Nc5nc6ccccc6s5)c4C3)nc2C(=O)O)cnn1CC12CC3CC(CC(C3)C1)C2 | MOLT-4 | MTS | 48 h | 0.0021
c1ccc(-c2cc(CNc3cccc4cccnc34)on2)nc1 | LN-229 | MTS | 72 h | 22.8
CNc1cccc(Nc2nc(-c3ccncc3)nc3c2CNCC3)c1 | DU-145 | MTT | – | 45.2
Nc1ccccc1NC(=O)c1ccc(Cn2cnc3c(Nc4ccc(Cl)cc4)ncnc32)cc1 | MOLT-4 | MTT | 72 h | 0.49
CCn1cc(/C=C(\C#N)C(=O)c2c[nH]c3ccccc23)c2ccccc21 | MIA PaCa-2 | MTT | 48 h | > 40
Cc1c(-c2ccc(N3CCc4cccc(C(=O)Nc5nc6ccccc6s5)c4C3)nc2C(=O)O)cnn1CC12CC3CC(C1)CC(C(=O)NCCCCNc1cccc4c1C(=O)N(C1CCC(=O)NC1=O)C4=O)(C3)C2 (centres unmarked) | MOLT-4 | MTS | 48 h | 0.0302
NS(=O)(=O)c1ccc(-n2nc(C(=O)NN3C(=O)CCC3=O)cc2-c2ccccc2)cc1 | PaCa-2 | fluorescence | 48 h | 27.4
O=C(CSc1nc2ccccc2s1)N/N=C/c1ccc(OCC(=O)Nc2ccc([N+](=O)[O-])cc2)cc1 | LN-229 | MTS | 72 h | 4.39
Cc1c(-c2ccc(N3CCc4cccc(C(=O)Nc5nc6ccccc6s5)c4C3)nc2C(=O)NCCCCCCCCNc2cccc3c2C(=O)N(C2CCC(=O)NC2=O)C3=O)cnn1CC12CC3CC(CC(C3)C1)C2 (centres unmarked) | MOLT-4 | MTS | 48 h | > 2
N#Cc1ccc(-c2cc(COc3cc(C(F)(F)F)nc4ccccc34)on2)cc1 | LN-229 | MTS | 72 h | 23.9
Cc1ncsc1-c1ccc([C@H](CC(=O)NCCCCCCCCNC(=O)c2nc(N3CCc4cccc(C(=O)Nc5nc6ccccc6s5)c4C3)ccc2-c2cnn(CC34CC5CC(CC(C5)C3)C4)c2C)NC(=O)[C@@H]2C[C@@H](O)CN2C(=O)[C@@H](NC(=O)C2(C#N)CC2)C(C)(C)C)cc1 | MOLT-4 | MTS | 48 h | 0.313
O=C(CSc1nc2ccccc2s1)N/N=C/c1ccc(OCC(=O)Nc2ccc(Br)cc2)cc1 | LN-229 | MTS | 72 h | 27.8
Cc1c(-c2ccc(N3CCc4cccc(C(=O)Nc5nc6ccccc6s5)c4C3)nc2C(=O)NCCOCCOCCNc2cccc3c2C(=O)N(C2CCC(=O)NC2=O)C3=O)cnn1CC12CC3CC(CC(C3)C1)C2 (centres unmarked) | MOLT-4 | MTS | 48 h | 0.0164
Cn1nnc2c(C(N)=O)ncn2c1=O | LN-229 | MTT | – | 6000
CC(C)C(=O)Nc1ccc([N+](=O)[O-])c(C(F)(F)F)c1 | LNCaP | MTS | 48 h | 99.9
CC(=NNC(=O)c1cc(-c2ccccc2)n(-c2ccc(S(N)(=O)=O)cc2)n1)c1ccc(C)cc1 | PaCa-2 | fluorescence | 48 h | 11.5
COc1ccc(Nc2ncnc3c2ncn3Cc2ccc(C(=O)NO)cc2)cc1 | Jurkat | MTT | 72 h | 0.7
NS(=O)(=O)c1ccc(-n2nc(-c3nnc(S)o3)cc2-c2ccccc2)cc1 | PaCa-2 | fluorescence | 48 h | 34.2
Cc1ncsc1-c1ccc([C@@H](C)NC(=O)[C@H]2C[C@H](O)CN2C(=O)[C@H](NC(=O)CCCCCCNC(=O)C23CC4CC(CC(Cn5ncc(-c6ccc(N7CCc8cccc(C(=O)Nc9nc%10ccccc%10s9)c8C7)nc6C(=O)O)c5C)(C4)C2)C3)C(C)(C)C)cc1 | MOLT-4 | MTS | 48 h | 0.157
O=C(NO)c1ccc(Cn2cnc3c(Nc4cccc([N+](=O)[O-])c4)ncnc32)cc1 | MOLT-4 | MTT | 72 h | 0.92
Cc1ncsc1-c1ccc(CNC(=O)[C@@H]2C[C@@H](O)CN2C(=O)[C@@H](NC(=O)C2(F)CC2)C(C)(C)C)c(OCCOc2ccc(CN3CCN(c4cc(-c5ccccc5O)nnc4N)CC3)cc2)c1 | LNCaP | ATP luminescence | 7 days | 0.0161
COc1cc(C2C3=C(COC3=O)N(CCO)c3cc4c(cc32)CCC4)cc(OC)c1OC (centres unmarked) | BT-549 | ATP luminescence | 48 h | 0.037
COc1cc([C@@H]2c3cc4c(cc3[C@@H](O[C@@H]3O[C@@H]5CO[C@@H](C)O[C@H]5[C@H](O)[C@H]3O)[C@H]3COC(=O)[C@H]23)OCO4)cc(OC)c1O | LN-229 | MTS | 72 h | 0.02
Cc1ncsc1-c1ccc([C@H](C)NC(=O)[C@@H]2C[C@@H](O)CN2C(=O)[C@@H](NC(=O)CCCCCCCCCS(=O)(=O)NC(=O)c2nc(N3CCc4cccc(C(=O)Nc5nc6ccccc6s5)c4C3)ccc2-c2cnn(CC34CC5CC(CC(C5)C3)C4)c2C)C(C)(C)C)cc1 | MOLT-4 | MTS | 48 h | 0.0119
N/C(=N\O)c1ccc(-c2cc(CNc3cccc4cccnc34)on2)cc1 | LN-229 | MTS | 72 h | 15.6
Cc1c(-c2ccc(N3CCc4cccc(C(=O)Nc5nc6ccccc6s5)c4C3)nc2C(=O)NCCOCCNc2cccc3c2C(=O)N(C2CCC(=O)NC2=O)C3=O)cnn1CC12CC3CC(CC(C3)C1)C2 (centres unmarked) | MOLT-4 | MTS | 48 h | 0.0214
COc1cc2[nH]cc(C(=O)C(C#N)=Cc3cn(C)c4ccccc34)c2cc1OC | MIA PaCa-2 | MTT | 48 h | 15.6
